Measurements reported in ChEMBL document CHEMBL2034927, “Design, synthesis, anti-HIV evaluation and molecular modeling of piperidine-linked amino-triazine derivatives as potent non-nucleoside reverse transcriptase inhibitors” (Bioorg Med Chem, 2012).

Legend:
[1] = tested on: Human immunodeficiency virus 1; experiment: Antiviral activity against HIV1 3B infected in human MT4 cells assessed as inhibition of virus-induced cytopathic effect after 5 days by MTT assay; type: functional, organism-based; conditions: Human immunodeficiency virus 1, 3B, MT4, 120 h
Outline: (§1)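 MT-4 cells spun 5 min at 1000 rpm, resuspended at 6 × 10⁵ cells/mL, then infected with HIV-1 IIIB or HIV-2 ROD at 100–300 CCID50. Test compounds were added as serial fivefold dilutions. After 5 days, viability was read by MTT reduction at 540 and 690 nm, using the median OD of three wells. EC50 is the concentration giving 50% protection against virus-induced cytotoxicity.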

[2] = tested on: Human immunodeficiency virus 2; experiment: Antiviral activity against HIV2 ROD infected in human MT4 cells assessed as inhibition of virus-induced cytopathic effect after 5 days by MTT assay; type: functional, organism-based; conditions: Human immunodeficiency virus 2, ISOLATE ROD, MT4, 120 h; outline: as §1
[3] = Cytotoxicity against human MT4 cells after 5 days by MTT assay; type: cell-based
Outline: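 MT-4 cells at 6 × 10⁵ cells/mL were mock-infected with culture medium and exposed to serial fivefold dilutions of compound. After 5 days, viability was measured by MTT reduction at 540 and 690 nm, using the median OD of three wells. CC50 is the concentration reducing OD540 of the mock-infected control by 50%.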

[4] = Selectivity index, ratio of CC50 for human MT4 cells to EC50 for wild type HIV1 3B; type: toxicity, cell-based; conditions: read-out: Ratio CC50/EC50
Outline: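 HIV-1 IIIB stock at 100–300 CCID50 was added to MT-4 cells at 6 × 10⁵ cells/mL, with serial fivefold compound dilutions and mock-infected wells run in parallel. Viability was read by MTT at 540 and 690 nm after 5 days, using the median OD of three wells. EC50 is 50% protection from HIV-induced cytotoxicity, and CC50 is a 50% reduction of mock-infected OD540. SI is CC50/EC50.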

[5] = tested on: Human immunodeficiency virus 1; experiment: Antiviral activity against HIV1 RES056 harboring reverse transcriptase K103N/Y181C mutant infected in human MT4 cells assessed as inhibition of virus-induced cytopathic effect after 5 days by MTT assay; type: functional, organism-based; conditions: Human immunodeficiency virus 1, RES056, MT4, 120 h
Outline: (§2)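 MT-4 cells at 6 × 10⁵ cells/mL were infected with the double mutant HIV-1 RES056 (K103N+Y181C), with serial fivefold compound dilutions. After 5 days, viability was read by MTT at 540 and 690 nm, using the median OD of three wells. EC50 is 50% protection against virus-induced cytotoxicity, and CC50 is a 50% drop in OD540 of mock-infected cells. Fold resistance is the RES056 EC50 divided by the IIIB EC50.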

[6] = Selectivity index, ratio of CC50 for human MT4 cells to EC50 for HIV1 RES056 harboring reverse transcriptase K103N/Y181C RT mutant; type: toxicity, cell-based; conditions: read-out: Ratio CC50/EC50
[7] = tested on: Human immunodeficiency virus 1; experiment: Fold resistance, ratio of EC50 for HIV1 RES056 harboring reverse transcriptase K103N/Y181C RT mutant to EC50 for wild type HIV1 3B; type: functional; outline: as §2

Structure (SMILES)	EC50 [1] [µM]	EC50 [2] [µM]	CC50 at 120 h [3] [µM]	selectivity ratio [4]	EC50 [5] [µM]	selectivity ratio [6]	Ratio EC50 [7]
Cc1cc(C)c(Nc2nc(N)nc(NC3CCN(Cc4ccc(C#N)cc4)CC3)n2)c(C)c1	0.00566	> 3.26	3.26	576	> 3.26	< 1	>575.8
Cc1cc(C)c(Nc2nc(N)nc(NC3CCN(Cc4ccncc4)CC3)n2)c(C)c1	0.0049	> 20.1	20.1	4110	0.97	21	198.8
CCOC(=O)c1ccc(CN2CCC(Nc3nc(N)nc(Nc4c(C)cc(C)cc4C)n3)CC2)cc1	0.0116	> 5.91	5.91	512	> 5.91	< 1	>511.6
Cc1cc(C)c(Nc2nc(N)nc(NC3CCN(Cc4ccc(C(N)=O)cc4)CC3)n2)c(C)c1	0.0204	> 74.4	74.4	3640	3.33	22	162.8
Cc1cc(C)c(Nc2nc(N)nc(NC3CCN(Cc4ccc(S(N)(=O)=O)cc4)CC3)n2)c(C)c1	0.00575	> 19.9	19.9	3450	0.61	32	105.7
Cc1cc(C)c(Nc2nc(N)nc(NC3CCN(Cc4ccc(S(C)(=O)=O)cc4)CC3)n2)c(C)c1	0.00555	> 5.06	5.06	911	4.92	1	887.5
Cc1cc(C)c(Nc2nc(N)nc(NC3CCN(Cc4ccccc4)CC3)n2)c(C)c1	0.0103	> 23.6	23.6	2300	4.93	5	481.3
Cc1cc(C)c(Nc2nc(N)nc(NC3CCN(Cc4ccc([N+](=O)[O-])cc4)CC3)n2)c(C)c1	0.00787	> 3.46	3.46	439	> 3.46	< 1	>439.1
CNc1nc(Nc2c(C)cc(C)cc2C)nc(NC2CCN(Cc3ccncc3)CC2)n1	0.00725	> 25.8	25.8	3560	0.55	47	76.4
CCOC(=O)c1ccc(CN2CCC(Nc3nc(NC)nc(Nc4c(C)cc(C)cc4C)n3)CC2)cc1	0.0167	> 4.95	4.95	297	> 4.95	< 1	>297
CNc1nc(Nc2c(C)cc(C)cc2C)nc(NC2CCN(Cc3ccc(C(N)=O)cc3)CC2)n1	0.00461	> 27.4	27.4	5940	0.56	49	121.6
CNc1nc(Nc2c(C)cc(C)cc2C)nc(NC2CCN(Cc3ccc(S(N)(=O)=O)cc3)CC2)n1	0.00699	> 14.8	14.8	2120	0.51	29	72.7
CNc1nc(Nc2c(C)cc(C)cc2C)nc(NC2CCN(Cc3ccc(S(C)(=O)=O)cc3)CC2)n1	0.00606	> 9.64	9.64	1590	3.33	3	549.8
COc1nc(Nc2c(C)cc(C)cc2C)nc(NC2CCN(Cc3ccncc3)CC2)n1	0.0133	> 30.9	30.9	2320	1.48	21	111.1
CCOC(=O)c1ccc(CN2CCC(Nc3nc(Nc4c(C)cc(C)cc4C)nc(OC)n3)CC2)cc1	0.0147	> 8.48	8.48	577	> 8.48	< 1	>576.6
COc1nc(Nc2c(C)cc(C)cc2C)nc(NC2CCN(Cc3ccc(C(N)=O)cc3)CC2)n1	0.00864	> 33.4	33.4	3870	1.11	30	128.3
COc1nc(Nc2c(C)cc(C)cc2C)nc(NC2CCN(Cc3ccc(S(N)(=O)=O)cc3)CC2)n1	0.0106	> 19.6	19.6	1850	0.94	21	88.2
COc1nc(Nc2c(C)cc(C)cc2C)nc(NC2CCN(Cc3ccc(S(C)(=O)=O)cc3)CC2)n1	0.0119	> 13.5	13.5	1130	≥ 1.59	≤ 8	>=133.3
CC(C)Nc1cccnc1N1CCN(C(=O)c2cc3cc(NS(C)(=O)=O)ccc3[nH]2)CC1.CS(=O)(=O)O [DELAVIRDINE MESYLATE]	0.035	–	> 36.2	> 1030	> 36.2	≥ 1	>1033.6
O=C1Nc2ccc(Cl)cc2[C@@](C#CC2CC2)(C(F)(F)F)O1 [EFAVIRENZ]	0.00657	–	> 6.34	> 964	0.55	> 12	83.6
Cc1cc(C#N)cc(C)c1Oc1nc(Nc2ccc(C#N)cc2)nc(N)c1Br [ETRAVIRINE]	–	–	–	–	–	817	15.5
Cc1ccnc2c1NC(=O)c1cccnc1N2C1CC1 [NEVIRAPINE]	–	–	> 15	> 75	> 15	≥ 1	>75
Nc1ccn([C@H]2CC[C@@H](CO)O2)c(=O)n1 [ZALCITABINE]	1.39	1.67	> 94.7	> 68	–	–	–
Cc1cn([C@H]2C[C@H](N=[N+]=[N-])[C@@H](CO)O2)c(=O)[nH]c1=O [ZIDOVUDINE]	–	0.007	≥ 49.8	≥ 8300	0.01	≥ 4400	1.9
